Columns and labels:
[1] = system: Hep3B-luc in situ transplanted tumours; assay: Antitumour activity in Hep3B-luc orthotopic xenograft model; format: in vivo, BALB/c nude mice; settings: intragastric 50 mg/kg ART once daily for 24 days, n=3
Summary of the method: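 Female BALB/c nude mice, 6-8 weeks, received 3x10^6 Hep3B-luc cells in 0.02 ml PBS:Matrigel (1:1) in the left hepatic lobe. They were randomized into four groups (including untreated control) once tumour fluorescence reached ~10^7. Test formulations were given intragastrically once daily for 24 days. Tumour signal and body weight were measured twice weekly. Inhibition = (ROIcontrol−ROIdrug)/ROIcontrol ×100% from mean tumour signals.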

[2] = Pharmacokinetics studies in rats; format: in vivo; settings: male, SD, rat, plasma, po, 50 mg/kg
HepG2 cells = assay: Cellular uptake of NR-labelled NPs, flow cytometry; format: cell-based; settings: HepG2, NR 50 µg/ml, 0.5, 1 or 4 h
Summary of the method: (§1)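 Cells were seeded at 2x10^5 per well and cultured 24 h. They were co-incubated with Nile red-labelled nanoparticles at equal Nile red 50 µg/ml, then washed thrice with cold PBS and incubated a further 0.5, 1 or 4 h. Intracellular fluorescence was read by flow cytometry. Controls were untreated cells, free Nile red, and Nile red in unmodified PEG-PLGA nanoparticles.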

A549 cells = assay: Cellular uptake of NR-labelled NPs, flow cytometry; format: cell-based; settings: A549, NR 50 µg/ml, 0.5, 1 or 4 h
Summary of the method: as §1

[3] = Hepatoma-targeted and bio-distribution detection; format: in vivo, BALB/c nude mice; settings: tumour model mice, intragastric NR 20 mg/kg

C[C@H]1[C@H](OC(=O)CCC(=O)O)O[C@@H]2O[C@@]3(C)CC[C@H]4[C@H](C)CC[C@@H]1[C@@]24OO3 [ART, Artesunate]
Bioluminescence (ROI) (PG-21) [1]: 4.49±0.55 x10^9 photons/sec
AUC(0-inf) [2]: 2540 ng·h/mL
AUC(0-t) [2]: 2540 ng·h/mL
Cmax [2]: 4580 ng/mL
MRT [2]: 30 min
Tmax [2]: 15 min
half-life [2]: 15 min

CCN(CC)c1ccc2nc3c4ccccc4c(=O)cc-3oc2c1 [NR, Nile red]
Cellular fluorescence (uptake) (HepG2 cells): little fluorescence
Cellular fluorescence (uptake) (A549 cells): little fluorescence
In vivo NR fluorescence in whole body and liver [3]: lower fluorescence levels at 2 h

— publication PMC10580252 (Experimental and Therapeutic Medicine, 2023)
